# This excerpt belongs to a sample that is enriched for hits.
# KDM4C inh = blocks human GASC-1 (KDM4C) demethylase activity | GST-KDM4C 2-372, H3K9me3 peptide, LANCE TR-FRET | Q9H3R0 | 0.15% of 96,000 active | inhibition, % at 12.5 µM;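 active = mean replicate inhibition above about 25%, with at least 55% of replicates also reaching it, limit read from the data, passing the limit was not always enough; inconclusive = only one of those two conditions met; inactive = neither condition met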
#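 System – N-terminal GST-fused human GASC-1 (KDM4C) fragment, residues 2-372 · Input – enzyme final amount 10 nM · Technique – LANCE TR-FRET, Eu antibody, ULight-streptavidin, EDTA, ex 340 nm, em 618/671 nm · Medium – HEPES buffer, pH 7.5, plus ascorbate · Incubation – enzyme reaction 30 min, then detection 60 min, both room temperature · Reagent – H3K9me3 peptide with Fe(II)/2OG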
# T cruzi growth-1 = T. cruzi proliferation inhibition | T. cruzi beta-gal in NIH3T3, GalScreen luminescence, 90 h | AID 624255 | 5.9% of 77,000 active | inhibition, % at 8.34 µM;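 active = mean inhibition above about 93%, with at least 55% of replicates each passing it, limit read from the data, passing the limit was not always enough; inconclusive = only one of those two conditions holds; inactive = neither condition holds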
# IDH1 R132H inh = inhibitors of human IDH1 R132H; AID 624101; O75874; 0.18% of 70,000 active; IDH1 R132H reductase, diaphorase/resazurin fluorescence, 60 min; inhibition, % at 10 µM; in the data active = inhibition above about 34%; inconclusive = no clear call, values can overlap the other calls; inactive = below about 11%;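 note: 0% = DMSO and 100% = no enzyme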
# Target sequence (O75874 whole entry R132H): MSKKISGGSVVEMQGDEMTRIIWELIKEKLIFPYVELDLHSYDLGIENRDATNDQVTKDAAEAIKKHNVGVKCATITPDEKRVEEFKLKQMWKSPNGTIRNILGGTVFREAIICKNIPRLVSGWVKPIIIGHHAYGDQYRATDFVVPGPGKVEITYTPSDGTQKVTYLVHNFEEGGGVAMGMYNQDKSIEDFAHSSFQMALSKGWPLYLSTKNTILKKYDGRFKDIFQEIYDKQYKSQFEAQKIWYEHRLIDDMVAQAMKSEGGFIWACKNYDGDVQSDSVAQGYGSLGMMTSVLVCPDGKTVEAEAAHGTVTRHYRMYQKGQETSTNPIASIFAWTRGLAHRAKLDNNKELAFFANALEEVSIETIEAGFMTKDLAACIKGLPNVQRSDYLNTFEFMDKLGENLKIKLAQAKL
# T cruzi growth-2 = inhibitors of T. cruzi proliferation; shares compounds with T cruzi growth-1; T. cruzi beta-gal in NIH3T3, GalScreen luminescence, 90 h; inhibition, % at 8.35 µM; AID 651739; 72% of 5,600 active;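 active = mean replicate inhibition above about 95% and at least 55% of replicates individually reaching it, limit read from the data; inconclusive = only one of the two criteria is met; inactive = neither criterion is met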
# T cruzi growth-3 = blocks T. cruzi growth in NIH3T3 host cells; shares compounds with T cruzi growth-1; T. cruzi beta-gal in NIH3T3, GalScreen luminescence, 90 h; inhibition, % at 2.09 µM; 21% of 5,600 active; AID 651740;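 active = mean inhibition above about 95%, with at least 55% of replicates also reaching it, limit read from the data; inconclusive = meets just one of the two conditions; inactive = meets neither condition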;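 note: plate controls were neutral control median for no effect and positive control median for full effect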
# 3T3 cytotox = NIH/3T3 (mouse) viability loss; NIH/3T3 viability, CellTiter-Glo ATP luminescence, 90 h; 14% of 5,600 active; cytotoxicity (signal decrease), % at 8.35 µM; shares compounds with T cruzi growth-1; AID 651742;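 active = mean signal decrease across replicates above about 35% based on untreated-well scatter, with enough replicates individually passing, limit read from the data; inconclusive = no rule stated though some were filed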;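 note: 0% = median of neutral control wells and 100% = median of positive control wells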
# 3T3 cytotox 2 = NIH/3T3 (mouse) viability loss | inhibition, % at 24.9 µM | AID 651744 | shares compounds with T cruzi growth-1 | 56% of 5,600 active | NIH/3T3 viability, CellTiter-Glo ATP luminescence, 90 h;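 active = mean loss of cell viability signal at or above a set limit, and enough replicates individually reaching it; inconclusive = meets only the mean limit or only the replicate share; inactive = meets neither condition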;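 note: 0% = median of neutral control wells and 100% = median of positive control wells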
# Starred values were filed as active, the others as inactive; ? = inconclusive; · = no result given.
SMILES,KDM4C inh,T cruzi growth-1,IDH1 R132H inh,T cruzi growth-2,T cruzi growth-3,3T3 cytotox,3T3 cytotox 2
OC(COc1ccccc1F)Cn1cnc2ccccc21 (configuration not stated),·,·,0,·,·,·,·
O=C(COc1ccc(C(=O)Nc2ccc(Cl)cc2)cc1)Nc1ccccc1C(F)(F)F,·,·,0,·,·,·,·
C[C@@H]1CN([C@H](C)CO)C(=O)c2cc(-c3ccccc3)cnc2O[C@H]1CN(C)C,3,?,2,100*,-26,5,20
Cc1noc(C)c1S(=O)(=O)N(C)C[C@@H]1OCCCC[C@H](C)Oc2ccc(NS(=O)(=O)c3ccc(F)cc3)cc2C(=O)N([C@@H](C)CO)C[C@H]1C,1,52,·,·,·,·,·
C[C@H](CO)N1C[C@H](C)[C@@H](CN(C)S(=O)(=O)c2ccc(Cl)cc2)Oc2c(NC(=O)Nc3ccc(C(F)(F)F)cc3)cccc2C1=O,·,?,1,90,111*,46*,105*
C[C@@H]1CN([C@@H](C)CO)S(=O)(=O)c2ccc(C3=CCCC3)cc2O[C@@H]1CN(C)Cc1cccc(C(=O)O)c1,-1,-13,0,·,·,·,·
C[C@@H]1CN([C@@H](C)CO)S(=O)(=O)c2ccc(C3=CCCC3)cc2O[C@@H]1CN(C)Cc1cncnc1,0,47,3,·,·,·,·
COc1ccc(NC(=O)N2CCCCN3[C@H](C2)[C@@H](c2ccc(-c4ccccc4C)cc2)[C@@H]3CO)cc1,-1,98*,·,98*,87,24,104*
C[C@@H]1CN([C@H](C)CO)S(=O)(=O)c2ccc(C#CC3CC3)cc2O[C@@H]1CN(C)C(=O)C1CCC1,-1,57,·,·,·,·,·
O=C(Nc1cc(F)ccc1F)N1CCCCN2[C@H](CO)[C@@H](c3ccc(-c4ccccc4)cc3)[C@@H]2C1,-1,87,·,·,·,·,·
OC[C@H]1[C@H](c2ccc(C#CC3(O)CCCC3)cc2)[C@@H]2CN(Cc3cncnc3)CCCCN12,2,98*,·,82,40,4,-2
COc1cccc(CN2CCCCN3[C@H](CO)[C@@H](c4ccc(-c5cccnc5)cc4)[C@H]3C2)c1,0,30,·,·,·,·,·
COc1ccc(S(=O)(=O)Nc2ccc3c(c2)C(=O)N([C@@H](C)CO)C[C@H](C)[C@H](CN(C)S(=O)(=O)c2ccc(C)cc2)OCCCC[C@@H](C)O3)cc1,1,·,·,·,·,·,·
CC1(C)NC(=O)N(CCCOc2ccccc2CO)C1=O,·,·,0,·,·,·,·
C[C@H](CO)N1C[C@H](C)[C@@H](CN(C)Cc2ccc(Oc3ccccc3)cc2)Oc2ccc(NC(=O)c3ccncc3)cc2CC1=O,-1,97*,5,111*,40,12,106*
COc1ccc(S(=O)(=O)N(C)C[C@H]2OCCCC[C@H](C)Oc3ccc(NC(=O)Nc4ccc(F)cc4)cc3C(=O)N([C@H](C)CO)C[C@@H]2C)cc1,-3,?,·,105*,92,0,18
C[C@H](CO)N1C[C@H](C)[C@H](CN(C)Cc2ccc(-c3ccccc3)cc2)Oc2cc(C#C[C@@H](C)O)ccc2S1(=O)=O,0,103*,0,96*,115*,52*,102*
CCCn1cc(NC(=O)C2CC(c3ccccc3O)=NO2)cn1 (configuration not stated),·,·,-1,·,·,·,·
Cc1ccc(S(=O)(=O)N2C(=O)CCC2C(=O)Nc2cc(C(F)(F)F)ccc2Cl)cc1 (configuration not stated),·,·,-1,·,·,·,·
COc1cccc(N(CC(=O)Nc2ccc(OC)c(Cl)c2)S(C)(=O)=O)c1,·,·,0,·,·,·,·
COc1c(C)cc(Br)cc1C(=O)NC(=S)Nc1sc2c(c1C(N)=O)CCCCC2,·,·,0,·,·,·,·
O=C(CSc1nnc(-c2ccccc2O)n1-c1ccccc1)NC1CCCCC1,·,·,0,·,·,·,·
Cc1ccc(NC(=O)CSc2nnc(-c3ccco3)n2C)c(Br)c1,·,·,-1,·,·,·,·
C[C@@H]1CCCCO[C@@H](CN(C)Cc2ccc(C(=O)Nc3ccccc3N)cc2)[C@@H](C)CN([C@H](C)CO)C(=O)c2cc(NS(=O)(=O)c3cccs3)ccc2O1,0,·,·,·,·,·,·
C/C=C/c1ccc([C@@H]2[C@H](CO)N3CCCCN(S(=O)(=O)c4ccc(OC)cc4)C[C@@H]23)cc1,0,85,·,·,·,·,·
SMILES,KDM4C inh,T cruzi growth-1,IDH1 R132H inh,T cruzi growth-2,T cruzi growth-3,3T3 cytotox,3T3 cytotox 2
O=C(Nc1cccc(F)c1)N1CCCCN2[C@H](CO)[C@@H](c3ccc(-c4ccncc4)cc3)[C@@H]2C1,1,103*,·,113*,50,36*,31*
CC(C)NC(=O)N1CCCCN2[C@H](CO)[C@@H](c3ccc(C#Cc4ccccc4)cc3)[C@H]2C1,-2,103*,·,101*,72,23,102*
O=C(c1cccc(F)c1)N1CCCCN2[C@H](CO)[C@@H](c3ccc(-c4ccncc4)cc3)[C@H]2C1,1,67,·,·,·,·,·
CC(NS(=O)(=O)c1cc(Cl)ccc1Cl)C(=O)Nc1cccc([N+](=O)[O-])c1 (configuration not stated),·,·,0,·,·,·,·
COc1ccc(NC(=O)C23CC4CC(C2)CC(C(=O)Nc2ccc(OC)c(OC)c2)(C4)C3)cc1OC,·,·,2,·,·,·,·
Cc1cccc(C)c1NC(=O)CSc1nc2c(cc1C#N)CCC2,·,·,0,·,·,·,·
Cc1nn(C)c(C)c1NC(=O)CSc1nnc(-c2cccc(Br)c2)n1-c1ccccc1,·,·,0,·,·,·,·
C[C@@H]1CN([C@H](C)CO)C(=O)c2cc(NC(=O)C3CCCCC3)ccc2O[C@H]1CN(C)Cc1ccc(C(F)(F)F)cc1,1,53,·,·,·,·,·
CS(=O)(=O)N(CC(=O)Nc1ccc(I)cc1)c1cccc2ccccc12,·,·,1,·,·,·,·
Cc1ccc(S(=O)(=O)Nc2ccc3c(c2)C(=O)N([C@@H](C)CO)C[C@H](C)[C@@H](CN(C)C(=O)Nc2ccc(F)cc2)OCCCC[C@@H](C)O3)cc1,0,98*,1,107*,84,-10,23
O=C(C[C@@H]1C[C@@H]2c3cc(NC(=O)Nc4ccc(C(F)(F)F)cc4)ccc3O[C@@H]2[C@H](CO)O1)NCc1ccc(Cl)cc1,0,166*,0,109*,2,-12,-17
O=S(=O)(c1ccc(F)cc1)N1C[C@@H]2[C@H](c3ccccc31)[C@H](CO)N2Cc1ccc2c(c1)OCO2,-4,101*,·,107*,83,29,-3
COc1ccccc1C#Cc1ccc2c(c1)O[C@H](CN(C)Cc1cccnc1)[C@@H](C)CN([C@@H](C)CO)S2(=O)=O,-2,·,-2,·,·,·,·
O=C(NCCCN1CCOCC1)C1CC(c2ccc(Cl)c(Cl)c2)=NO1 (configuration not stated),·,·,0,·,·,·,·
